From ChEMBL document CHEMBL3124940, “Design, synthesis and biological evaluation of D-ring opened galantamine analogs as multifunctional anti-Alzheimer agents” (Eur J Med Chem, 2014) come the findings set out here.

Molecules are shown by their SMILES. Active and inactive are the calls of the source. No cut-off for these calls is given here.

Series [1] can be described thus: Induction of nitric oxide release in PBS at 100 uM at pH 7.4 after 24 hrs by Griess method relative to control. Conditions: buffer, pH 7.4, 24 h. Format: physicochemical. The procedure, abridged: (§1)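 Test compound at 100 µM in phosphate buffer pH 7.4, alone or with 90 µL rat serum added, incubated 37 °C for 24 h. Griess reagent added, then 30 min at 37 °C with gentle shaking; absorbance read at 540 nm and blank-corrected. Nitrite quantified against an NaNO2 calibration curve and expressed as % of a theoretical 1 mol NO per mol nitrate; n = 3.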

Series [2] deals with Rattus norvegicus. In words: Antialzheimer activity in Wistar rat scopolamine-induced cognition impairment model assessed as decrease in amount of errors plus baits not found during exploration at 1 umol/100 g body weight, ip treated for 5 mins prior to scopolamine-challenge measured after 20 to 120 mins by eight-arm radial maze test. It is filed as functional, organism-based. The procedure, abridged:
(§2)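 Female 60-day-old Wistar rats (Han:Wist) trained in an eight-arm radial maze to error-free trials under 60 s on three consecutive days; each animal served as its own control. Test agent given i.p. in saline 5 min before scopolamine (0.05 mg/100 g b. wt., i.p. in saline). Errors plus baits not found after 10 min, and total searching time, recorded before and 20, 60, 120 min after scopolamine; n = 14, mean ± SEM.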

Series [3] concerns Rattus norvegicus. In words: Toxicity in Wistar rat scopolamine-induced cognition impairment model assessed as change in movement at 1 umol/100 g body weight, ip. Format: organism-based. Particulars: in vivo. The procedure, abridged:
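60-day-old female Wistar rats were trained in an eight-arm radial maze to no errors in under 60 s on 3 consecutive days; each rat served as its own control. Compound in saline was given i.p., then scopolamine (0.05 mg/100 g, saline, i.p.) 5 min later. Errors plus baits not found after 10 min and total searching time were recorded before and 20, 60 and 120 min after scopolamine; n = 14, mean ± SEM.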

The nature of series [4]: Selectivity ratio of IC50 for electric eel AChE to IC50 for equine serum BChE. The procedure, abridged: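 AChE is electric eel Type VI-S with acetylthiocholine; BChE is equine serum with butyrylthiocholine. At least five concentrations, each in triplicate. Ratio = IC50(AChE)/IC50(BChE).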
A further series concerns the target Cholinesterase (Equus caballus, UniProt P81908). In words: Inhibition of equine serum BChE using butyrylthiocholine iodide as substrate preincubated for 5 mins followed by substrate addition measured after 5 mins by Ellman's method. Put shortly: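 Ellman's method with equine serum BChE and butyrylthiocholine iodide; DTNB read-out at 412 nm, 25 °C. Phosphate buffer pH 8.0. At least five concentrations (normally 10^-4 to 10^-9 M), each in triplicate, to build the inhibition curve. Data are means of at least three determinations.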
A general note: Ellman's reagent forms a yellow product with free thiols.

The subject of series [5] is Rattus norvegicus. Nature of the series: Antialzheimer activity in Wistar rat scopolamine-induced cognition impairment model assessed as total exploration time at 1 umol/100 g body weight, ip treated for 5 mins prior to scopolamine-challenge by eight-arm radial maze test relative to control. Format: functional. The procedure, abridged: as §2
The nature of series [6]: Induction of nitric oxide release in PBS at 100 uM at pH 7.4 after 24 hrs by Griess method in presence of rat serum. Format: physicochemical. Particulars: pH 7.4, 24 h. The procedure, abridged: as §1
Background: Nitrite, measured by Griess reagent, commonly stands in for NO production.

For the next series, the target named is Acetylcholinesterase (Electrophorus electricus, UniProt O42275). Nature of the series: Inhibition of electric eel AChE using acetylthiocholine iodide as substrate preincubated for 5 mins followed by substrate addition measured after 5 mins by Ellman's method.
Series [7] relates to Rattus norvegicus. In words: Toxicity in Wistar rat assessed as change in movement at 1 umol/100 g body weight, ip. It is filed as organism-based. Conditions: in vivo.
For a further series, the system named is PC-12. Nature of the series: Neuroprotective activity in rat PC12 cells assessed as decrease in amyloid beta (1 to 42)-induced cytotoxicity at 0.08 to 10 uM after 24 hrs by MTT assay. Format: functional, cell-based. The procedure, abridged:
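PC12 cells grown in F-12 with 10% FBS, 37 °C, 5% CO2. Seeded at 2000 cells/well for 24 h. Aβ42 pretreated with HFIP, then brought to 100 μM in medium and held at 4 °C for 24 h. Compound (final […]–10 μM, DMSO <0.5%) given with Aβ42 (final 5 μM) for 24 h. MTT 4 h, formazan read at 540 nm. Expressed as % of control; three independent trials, mean ± SEM.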
A general note: Tetrazolium dyes change colour on reduction, which living cells bring about.

Series [8] has as its target Amyloid-beta precursor protein (Homo sapiens) (UniProt P05067). Nature of the series: Inhibition of amyloid beta (1 to 42) aggregation (unknown origin) at 5 to 100 uM after 1 hr by thioflavin T fluorescence assay. Put shortly: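 Aβ42 stock 200 μM in DMSO, centrifuged 12,000 rpm 10 min; supernatant used. ThT in 50 mM glycine-NaOH pH 8.5 then added. Fluorescence read at ex 430 / em 488 nm. Curcumin as positive control.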

Chain of Cholinesterase (P81908 whole entry): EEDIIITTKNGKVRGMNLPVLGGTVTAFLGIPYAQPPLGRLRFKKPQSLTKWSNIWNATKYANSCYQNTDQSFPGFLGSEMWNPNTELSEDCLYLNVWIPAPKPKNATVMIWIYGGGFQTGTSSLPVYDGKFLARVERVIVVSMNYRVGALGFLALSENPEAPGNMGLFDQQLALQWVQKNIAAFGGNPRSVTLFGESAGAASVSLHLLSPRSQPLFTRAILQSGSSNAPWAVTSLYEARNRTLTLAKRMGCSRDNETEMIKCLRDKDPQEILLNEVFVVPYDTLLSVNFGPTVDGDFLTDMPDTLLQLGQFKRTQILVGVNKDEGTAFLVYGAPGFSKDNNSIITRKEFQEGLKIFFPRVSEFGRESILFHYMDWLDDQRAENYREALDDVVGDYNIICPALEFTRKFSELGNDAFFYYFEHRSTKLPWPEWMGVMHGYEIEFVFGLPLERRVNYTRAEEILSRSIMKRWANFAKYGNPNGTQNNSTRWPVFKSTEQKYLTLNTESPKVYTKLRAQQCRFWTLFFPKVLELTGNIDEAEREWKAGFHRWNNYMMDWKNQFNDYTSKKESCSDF
Chain of Amyloid-beta precursor protein (Homo sapiens) (P05067 whole entry): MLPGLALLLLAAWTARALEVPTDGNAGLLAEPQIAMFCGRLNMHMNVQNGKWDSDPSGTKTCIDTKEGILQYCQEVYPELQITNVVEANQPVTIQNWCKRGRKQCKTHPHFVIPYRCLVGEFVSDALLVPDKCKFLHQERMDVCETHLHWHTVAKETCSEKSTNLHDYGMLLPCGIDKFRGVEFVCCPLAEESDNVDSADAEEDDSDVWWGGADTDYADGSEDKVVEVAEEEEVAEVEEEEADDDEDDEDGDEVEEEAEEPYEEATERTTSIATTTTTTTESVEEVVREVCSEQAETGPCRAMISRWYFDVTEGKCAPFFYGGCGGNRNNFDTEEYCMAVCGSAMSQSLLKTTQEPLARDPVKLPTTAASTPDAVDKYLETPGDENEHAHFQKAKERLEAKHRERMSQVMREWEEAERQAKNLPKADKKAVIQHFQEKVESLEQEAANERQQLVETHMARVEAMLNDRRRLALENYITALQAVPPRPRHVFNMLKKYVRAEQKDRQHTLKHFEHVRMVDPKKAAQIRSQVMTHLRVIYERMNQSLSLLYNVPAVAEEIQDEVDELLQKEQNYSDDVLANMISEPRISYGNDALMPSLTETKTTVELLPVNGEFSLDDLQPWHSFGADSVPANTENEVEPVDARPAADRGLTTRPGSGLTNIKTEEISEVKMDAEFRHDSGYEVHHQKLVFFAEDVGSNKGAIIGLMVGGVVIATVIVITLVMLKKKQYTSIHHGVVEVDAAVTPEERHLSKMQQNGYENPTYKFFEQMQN
Chain of Acetylcholinesterase (O42275 whole entry): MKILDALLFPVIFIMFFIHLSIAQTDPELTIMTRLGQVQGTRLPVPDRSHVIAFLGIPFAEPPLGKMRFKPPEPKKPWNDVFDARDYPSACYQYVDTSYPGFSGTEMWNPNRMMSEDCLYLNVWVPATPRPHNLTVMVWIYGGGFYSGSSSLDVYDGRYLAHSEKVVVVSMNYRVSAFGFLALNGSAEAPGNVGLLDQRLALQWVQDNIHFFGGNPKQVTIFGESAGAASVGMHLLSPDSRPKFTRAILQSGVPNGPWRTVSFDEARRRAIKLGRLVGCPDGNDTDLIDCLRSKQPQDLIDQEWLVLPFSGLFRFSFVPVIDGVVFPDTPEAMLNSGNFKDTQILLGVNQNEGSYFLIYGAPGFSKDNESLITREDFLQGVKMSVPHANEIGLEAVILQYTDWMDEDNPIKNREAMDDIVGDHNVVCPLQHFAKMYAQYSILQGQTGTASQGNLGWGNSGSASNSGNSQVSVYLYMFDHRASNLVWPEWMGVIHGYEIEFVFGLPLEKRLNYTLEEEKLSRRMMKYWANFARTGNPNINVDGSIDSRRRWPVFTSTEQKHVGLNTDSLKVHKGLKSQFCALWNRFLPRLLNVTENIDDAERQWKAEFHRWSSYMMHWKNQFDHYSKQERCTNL

The IC50 is the concentration that inhibits the measured activity by half. The low end stands for higher potency, the high end for lower potency. Turning to `COc1ccc2c(c1)[nH]c1cccc(CN(C(=O)CCO[N+](=O)[O-])C(C)C)c12`, the Activity in [1] is 4.8%; in the series on Rattus norvegicus [3], “Non-toxic”; in [6], “Active”; in the series on Rattus norvegicus [7], “Non-toxic”. The result with Rattus norvegicus [2] was Active. Further, the Ratio IC50 in [4] was 0.88. The IC50 against Cholinesterase was 2.5 µM; at Acetylcholinesterase, 2.21 µM. In addition, the Time with Rattus norvegicus [5] came out at 107 s.

On to `COc1ccc2c3c1O[C@H]1C[C@@H](O)C=C[C@@]31CCN(C)C2`, for which the outcome with Rattus norvegicus [2], in the series with PC-12 and with Rattus norvegicus [5] was inactive. The inhibition entry in [8] was “inactive”.
